Structures are written as SMILES.

We go through twelve compounds from ChEMBL document CHEMBL1781895, “Lipid-like sulfoxides and amine oxides as inhibitors of mast cell activation” (Eur J Med Chem, 2011).

The test system of data set [1] is RBL-2H3. Briefly: Inhibition of anti-DNP-IgE-induced degranulation in rat RBL2H3 cells assessed as beta-hexosaminidase release at 25 uM after 30 mins by fluorescence assay. In kind it is functional. The note with it: RBL-2H3, 0.5 h. The method, boiled down: (§1)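 RBL-2H3 cells grown in 70% MEM with Earle's salts/20% RPMI 1640/10% FBS/2 mM L-glutamine, sensitised overnight with anti-DNP IgE ([…]), washed in Tyrode's buffer, preincubated 1 h at 37 °C with or without compound, then challenged with DNP-HSA for 15 min. Supernatant β-hexosaminidase read with 4-methylumbelliferyl-N-acetyl-β-D-glucosaminide (2.5 mM, citrate, 30 min, 37 °C), fluorescence 365/440 nm; duplicate aliquots.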

Data set [2] can be described thus: Cytotoxicity at rat RBL2H3 cells assessed as maximum tolerated concentration by lactate dehydrogenase release assay. The note with it: RBL-2H3 cells, read-out: Activity. In kind it is cell-based.
For data set [3], the system named is RBL-2H3. Briefly: Inhibition of anti-DNP-IgE-induced degranulation in rat RBL2H3 cells assessed as beta-hexosaminidase release after 30 mins by fluorescence assay. It counts as functional, cell-based. Particulars: RBL-2H3, 0.5 h. The procedure, abridged: as §1

Turning to `CCCCCCCCCCCC[S+]([O-])C1CCCCC1OC(C)=O` (configuration not stated), the inhibition (usually the share of the control response that was lost under treatment) at 25 µM in data set [1] is 73%. Further, the MNTC in data set [2] was 100 µM. For the compound `CCCCCCCCCCCCCCCCC(C(=O)O)C(O)(CC(=O)O)C(=O)O` (configuration not stated), the inhibition at 25 µM in data set [1] amounted to 36%. `CCCCCCCCCCCCCC[N+](C)(C)[O-]`: the IC50 (commonly the concentration that inhibits the measured activity by half) in data set [3] was 10.6 µM. Besides, in data set [1], the inhibition at 25 µM is 95%. Further, in data set [2], the MNTC was determined as 100 µM. As for `CCCCCCCCCCCCCCCC(=O)OC[C@H](O)[C@H]1OC(=O)C(O)=C1O` [ASCORBYL PALMITATE], the inhibition at 25 µM in data set [1] was determined as 38%.

In the case of `CCCCCCCCCCCC[S+]([O-])c1ccccc1O` (configuration not stated), the inhibition at 25 µM in data set [1] was 30%. For the same compound, the MNTC in data set [2] came out at 100 µM.

Consider `CCCCCCCCCCCCCCCCCCCCc1ccc(S(N)(=O)=O)cc1`, for which the inhibition at 25 µM in data set [1] was found to be 12%.

As for `CCCCCCCCCCCCC1[S+]([O-])CCC[S+]1[O-]` (configuration not stated), the IC50 in data set [3] amounted to 10.7 µM. The inhibition at 25 µM in data set [1] amounted to 80%. Also, the MNTC in data set [2] stood at 100 µM. As for `CCCCCCCCCCCC[S+]([O-])CC[S+]([O-])CC` (configuration not stated), the inhibition at 25 µM in data set [1] was 51%. The MNTC in data set [2] was determined as 100 µM.

As for `CCCCCCCCCCCC[S+](C)[O-]` (configuration not stated) [DODECYL METHYL SULFOXIDE], the inhibition at 25 µM in data set [1] worked out at 66%. For the same compound, in data set [2], the MNTC was found to be 100 µM. Regarding `CCCCCCCCCCCC[S+]([O-])[C@@H]1CCCC[C@H]1O` (relative stereo), the inhibition at 25 µM in data set [1] stood at 69%. For the same compound, in data set [2], the MNTC was 100 µM. Take `CCCCCCCCCCCC[N+](C)(C)[O-]`: the inhibition at 25 µM in data set [1] came to 40%. For the compound `CCCCCCCCCCCC[S+]([O-])c1ccccc1[S+](C)[O-]` (configuration not stated), the inhibition at 25 µM in data set [1] was determined as 72%. The MNTC in data set [2] stood at 100 µM.
